In series [1] the test system is human foreskin fibroblasts. Description: Toxicity to human foreskin fibroblasts. Type of series: cell-based.
For series [2], the system named is P. falciparum strain TM91C235 (WRAIR, Thailand; chloroquine resistant). Nature of the series: SYBR Green assay, P. falciparum strain C235. Type of series: cell-based, Plasmodium falciparum.
Series [3] relates to T. gondii (Pru strain expressing firefly luciferase). Nature of the series: T. gondii murine infection model. Type of series: in vivo, mice. In a few lines:
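Mice infected intraperitoneally with 2x10⁴ Pru-strain T. gondii tachyzoites expressing firefly luciferase. Animals imaged daily by bioluminescence after intraperitoneal luciferin (3mg). Parasite burden in treated mice compared with a DMSO control group on day 6 post-infection. Three separate replicate experiments, analysed singly and pooled; ANOVA with group and run as factors.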

For series [4], the system named is P. falciparum strain D6 (CDC/Sierra Leone). Nature of the series: SYBR Green assay, P. falciparum strain D6. Type of series: cell-based, Plasmodium falciparum. The settings on record: chloroquine sensitive D6 strain.
Another series relates to Toxoplasma gondii. The note with it: read-out: IC50, growth of T. gondii parasites; cited from earlier work.
Series [5] has as its target T1, Toxoplasma gondii enoyl reductase (TgENR) (Toxoplasma gondii, UniProt Q6UCJ9).
T1 sequence (Q6UCJ9 28-417): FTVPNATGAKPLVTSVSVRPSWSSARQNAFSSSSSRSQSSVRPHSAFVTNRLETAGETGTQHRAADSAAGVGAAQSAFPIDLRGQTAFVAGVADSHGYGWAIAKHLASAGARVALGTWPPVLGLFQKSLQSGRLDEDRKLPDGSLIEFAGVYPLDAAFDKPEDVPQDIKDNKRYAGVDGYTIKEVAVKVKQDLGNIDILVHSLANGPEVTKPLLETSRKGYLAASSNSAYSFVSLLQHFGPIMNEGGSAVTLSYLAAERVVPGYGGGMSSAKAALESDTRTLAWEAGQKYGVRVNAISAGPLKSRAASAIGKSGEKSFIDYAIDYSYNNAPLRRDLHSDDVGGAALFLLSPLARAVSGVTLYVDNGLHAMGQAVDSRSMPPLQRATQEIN
Nature of the series: TgENR enzyme assay. The note with it: read-out: Inhibition (%) at 1 µM. Type of series: biochemical.

Molecules are shown by their SMILES.

With `Oc1cc(Cl)ccc1Oc1ccc2ccccc2c1` [Compound 2], in series [1], the Toxicity is reported as above 10 µM.

In series [1], `Oc1cc(Cl)ccc1Oc1ccc(C(F)(F)F)cc1Cl` [Compound 3] showed a Toxicity above 10 µM. On to `CN1CCN(c2ccc(Oc3ccc(Cl)cc3O)cc2)CC1` [Compound 5a], for which, in series [1], the Toxicity is listed as above 10 µM. As to `Oc1cc(Cl)ccc1Oc1ccc(N2CCOCC2)cc1` [Compound 5b], the Toxicity in series [1] is on record as above 10 µM.

In the case of `CC(=O)N1CCN(c2ccc(Oc3ccc(Cl)cc3O)cc2)CC1` [Compound 5c], the “activity against P. falciparum C235” value in series [2] was “inactive”. In addition, the “efficacy at lower dose” value in series [3] (50mg/kg) is reported as “not effective”. Besides, the “toxicity in infected mice” value in series [3] (75mg/kg, by the seventh day after infection) is reported as “toxic”. Also, the “solubility of higher dose” value in series [3] (100mg/kg) is listed as “not completely soluble”. Moreover, the Toxicity in series [1] is listed as above 10 µM. In series [4], the “activity against P. falciparum D6” value is “inactive”. As for `CN1CCN(Cc2ccc(Oc3ccc(Cl)cc3O)cc2)CC1` [Compound 5d], the Toxicity in series [1] is above 10 µM. For the compound `O=S(=O)(c1ccc(Oc2ccc(Cl)cc2O)cc1)N1CCCC1` [Compound 7a], the Toxicity in series [1] is listed as above 10 µM. On the same count and under the same terms, with `O=S(=O)(c1ccc(Oc2ccc(Cl)cc2O)cc1)N1CCCCC1` [Compound 7b] the figure was above 10 µM. `Cn1cc(C(=O)Nc2ccc(Cl)cc2O)c(C(F)(F)F)n1` [Compound 10] registered a Toxicity in series [1] above 10 µM. Take `CNC(=O)c1ccc(Oc2ccc(Cl)cc2O)o1` [Compound 14a]: the Toxicity in series [1] is listed as above 10 µM. Same read-out and setting: with `Cc1cc(NC(=O)c2ccc(Oc3ccc(Cl)cc3O)o2)no1` [Compound 14b] the figure was above 10 µM. On the same count and under the same terms, under `CC(=O)N1CCN(C(=O)c2ccc(Oc3ccc(Cl)cc3O)o2)CC1` [Compound 14c] stands above 10 µM; under `O=C(O)c1ccc(Oc2ccc(Cl)cc2O)s1` [Compound 16], above 10 µM; under `CC(C)(C)OC(=O)N1CCN(C(=O)c2ccc(Oc3ccc(Cl)cc3O)s2)CC1` [Compound 17b], above 10 µM. With `O=C(c1ccc(Oc2ccc(Cl)cc2O)s1)N1CCNCC1` [Compound 17c], the Toxicity in series [1] is above 10 µM. Same read-out and setting: under `CC(=O)N1CCN(Cc2ccc(Oc3ccc(Cl)cc3O)s2)CC1` [Compound 18] stands above 10 µM. The same measure, in the same setting: under `Oc1cc(Cl)ccc1Oc1ccc2ncccc2c1` [Compound 19] stands above 10 µM. Consider `Oc1cc(Cl)ccc1Oc1ccc(Cl)cc1Cl` [Triclosan], for which the IC50 (usually the concentration at which inhibition is half-maximal) in the series on Toxoplasma gondii is around 200 nM. Also, in series [5], the inhibition (in general, the share of the control response that was lost under treatment) at 1 µM was found to be 98%. Moreover, the Toxicity in series [1] was above 10 µM.

Source of the values: publication PMC3625046 (Bioorganic & medicinal chemistry letters, 2013).
